One may read the Ki as the equilibrium dissociation constant of an inhibitor or competing ligand from its target. Lower therefore signals higher affinity. Usually MIC stands for the lowest concentration found to suppress growth.

This note sets out measurements from ChEMBL document CHEMBL3785040, “Syntheses and Biological Evaluations of Highly Functionalized Hydroxamate Containing and N-Methylthio Monobactams as Anti-Tuberculosis and β-Lactamase Inhibitory Agents” (Medchemcomm, 2016).

The nature of experiment [1]: Inhibition of purified beta-lactamase NDM-1 (unknown origin) using imipenem as substrate preincubated for 10 mins followed by substrate addition. The method in brief:
(§1)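 Test compound was preincubated 10 min with enzyme, then substrate was added and optical density was followed over time to determine Ki (μM). CTX-M-14 (class A), Oxa-48 (class D) and NDM-1 (class B) were purified enzymes; VIM-1 (class B) was a lysate. NDM-1 used imipenem as substrate; the other three used nitrocefin.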

The nature of experiment [2]: Inhibition of purified beta-lactamase Oxa-48 (unknown origin) using nitrocefin as substrate preincubated for 10 mins followed by substrate addition. The method in brief:
as §1

Experiment [3] in a line: Inhibition of purified beta-lactamase CTX-M-14 (unknown origin) using nitrocefin as substrate preincubated for 10 mins followed by substrate addition. Summed up: as §1
The nature of experiment [4]: Inhibition of beta-lactamase VIM-1 lysate (unknown origin) using nitrocefin as substrate preincubated for 10 mins followed by substrate addition. The method in brief: as §1
For experiment [5], the system named is Mycobacterium tuberculosis. The experiment is described as follows: Antituberculosis activity against Mycobacterium tuberculosis H37Rv in glycerol-alanine salts medium incubated for 4 days by Microplate Alamar Blue assay. It counts as functional. The conditions noted are these: 96 h. Summed up:
(§2)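 MICs in μM were determined against M. tuberculosis H37Rv by Microplate Alamar Blue assay. Line 2 used 7H12 medium, which is 7H9 medium plus casitone, palmitic acid, albumin and catalase.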

Experiment [6] deals with Mycobacterium tuberculosis. Kind of experiment: Antituberculosis activity against Mycobacterium tuberculosis H37Rv in 7H12 medium incubated for 4 days by Microplate Alamar Blue assay. It counts as functional. Particulars: 96 h. Summed up:
as §2
(In general: The colour change of resazurin is a common sign of viable cells or microbes.)

The test system of the next experiment is Mycolicibacterium vaccae. The experiment is described as follows: Antibacterial activity against Mycobacterium vaccae IMET 10670 incubated for 18 to 24 hrs measured after 24 to 48 hrs by agar diffusion assay. It counts as functional, organism-based. Summed up: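 Kirby–Bauer agar diffusion assay; the read-out is the diameter of the inhibition zone in mm.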

In brackets after ≈: the same amount, converted by molar mass. Activity calls are given as the source filed them. No cut-off for these calls is given here.

As for `CC(=O)O[C@@H]1NC(=O)[C@H]1NC(=O)COc1ccccc1`, the Ki is 5.87 µM in experiment [1], > 160 µM in experiment [2], > 160 µM in experiment [3] and > 160 µM in experiment [4].
Consider `C[C@@H](O[Si](C)(C)C(C)(C)C)[C@H]1C(=O)N[C@@H]1N(OCc1ccccc1)C(=O)c1ccccc1`, for which the minimum inhibitory concentration (MIC) in experiment [5] and in experiment [6] was > 100 µM in each case. For the same compound, the Ki in experiment [1] is > 160 µM; in experiment [2], > 160 µM; in experiment [3], 0.25 µM; in experiment [4], > 160 µM.
With `CSN1C(=O)[C@H]([C@@H](C)O[Si](C)(C)C(C)(C)C)[C@H]1N(OCc1ccccc1)C(=O)c1ccccc1`, the minimum inhibitory concentration (MIC) in experiment [5] came to 0.753 µM; in experiment [6] it was 10.3 µM (≈ 5.14 µg/mL). In addition, the inhibition constant Ki in experiment [1] is > 160 µM; in experiment [2] it was > 160 µM; in experiment [3] it was 0.4 µM; in experiment [4], > 160 µM. Further, the result in the experiment on Mycolicibacterium vaccae was inactive.
For `C[C@@H](O)[C@H]1C(=O)N[C@@H]1N(OCc1ccccc1)C(=O)c1ccccc1`, the minimal inhibitory concentration (MIC) in experiment [5] and in experiment [6] was > 100 µM in each case. Further, the Ki in experiment [1], in experiment [2], in experiment [3] and in experiment [4] was > 160 µM in each case.
For `CSN1C(=O)[C@@H](NC(=O)Cc2ccccc2)[C@@H]1OC(C)=O`, the results for the minimal inhibitory concentration (MIC) in experiment [5] and in experiment [6] were 10.7 µM and 47.6 µM (≈ 14.7 µg/mL), respectively.
For the compound `C[C@@H](O[Si](C)(C)C(C)(C)C)[C@H]1C(=O)N[C@@H]1N(O)C(=O)c1ccccc1`, the MIC in experiment [5] and in experiment [6] was > 50 µM each time. The inhibition constant Ki was > 160 µM in experiment [1], > 160 µM in experiment [2], 0.32 µM in experiment [3] and > 160 µM in experiment [4].
In the case of `O=C(Cc1ccccc1)N[C@@H]1C(=O)N[C@H]1N(OCc1ccccc1)C(=O)c1ccccc1`, the values for the minimal inhibitory concentration (MIC) in experiment [5] and in experiment [6] were 6.05 µM and > 100 µM, respectively. Moreover, the Ki was 5.54 µM in experiment [1], > 160 µM in experiment [2], > 160 µM in experiment [3] and > 160 µM in experiment [4].
`O=C(COc1ccccc1)N[C@@H]1C(=O)N[C@H]1N(OCc1ccccc1)C(=O)c1ccccc1`: the results for the MIC in experiment [5] and in experiment [6] were < 0.195 µM and 5.93 µM (≈ 2.64 µg/mL), respectively. The inhibition constant (Ki) was > 160 µM in experiment [1], > 160 µM in experiment [2], 0.05 µM in experiment [3] and > 160 µM in experiment [4].
For the compound `C=CCON(C(=O)c1ccc([N+](=O)[O-])cc1)C1CC(=O)N1SC` (racemic), the Ki in experiment [1] is 0.03 µM; in experiment [2] it was > 160 µM; in experiment [3] it was 0.64 µM; in experiment [4], 22.7 µM.
With `CSN1C(=O)CC1N(OCc1ccccc1)C(=O)c1ccc([N+](=O)[O-])cc1` (racemic), the MIC is 24.2 µM in experiment [5] and > 100 µM in experiment [6]. The Ki in experiment [1] is 0.97 µM; in experiment [2], > 160 µM; in experiment [3], > 160 µM; in experiment [4], > 160 µM.
As to `CCOc1ccc(C(=O)N(OCc2ccccc2)C2CC(=O)N2)cc1` (racemic), the MIC in experiment [5] was 49.3 µM; in experiment [6] it was > 100 µM. For the same compound, the Ki in experiment [1], in experiment [2], in experiment [3] and in experiment [4] was > 160 µM each time.
Regarding `CSN1C(=O)[C@@H](NC(=O)Cc2ccccc2)[C@@H]1N(OCc1ccccc1)C(=O)c1ccccc1` (racemic), the minimum inhibitory concentration (MIC) amounted to 11.6 µM in experiment [5] and 47.3 µM (≈ 22.5 µg/mL) in experiment [6]. Besides, the Ki in experiment [1] was 0.07 µM; in experiment [2], 1.95 µM; in experiment [3] it was > 160 µM; in experiment [4] it was 2.86 µM.
For `CSN1C(=O)CC1N(OCc1ccccc1)C(=O)c1cc([N+](=O)[O-])cc(C(F)(F)F)c1` (racemic), the minimum inhibitory concentration (MIC) was 5.92 µM in experiment [5] and 23.4 µM (≈ 10.6 µg/mL) in experiment [6].
`C=CCON(C(=O)c1ccc([N+](=O)[O-])cc1)C1CC(=O)N1` (racemic): the Ki in experiment [1], in experiment [2], in experiment [3] and in experiment [4] was > 160 µM in each case.
Regarding `CSN1C(=O)[C@@H](NC(=O)COc2ccccc2)[C@@H]1N(OCc1ccccc1)C(=O)c1ccccc1` (racemic), the MIC was > 50 µM in experiment [5] and 6 µM (≈ 2.95 µg/mL) in experiment [6]. Moreover, the Ki in experiment [1] was 0.06 µM; in experiment [2], > 160 µM; in experiment [3] it was > 160 µM; in experiment [4] it was > 160 µM. Moreover, in the experiment with Mycolicibacterium vaccae, the outcome was inactive.
For `CSN1C(=O)[C@@H](NC(=O)COc2ccccc2)[C@@H]1N(OCc1ccccc1)C(=O)c1cc([N+](=O)[O-])cc(C(F)(F)F)c1` (racemic), the minimal inhibitory concentration (MIC) was 64.1 µM in experiment [5] and > 100 µM in experiment [6]. For the same compound, the Ki in experiment [1] was 0.15 µM; in experiment [2], > 160 µM; in experiment [3], > 160 µM; in experiment [4], > 160 µM.
As for `CC(C)(C)[Si](C)(C)ON(C(=O)c1ccccc1)[C@@H]1NC(=O)[C@H]1NC(=O)COc1ccccc1` (racemic), the inhibition constant (Ki) was 0.96 µM in experiment [1], > 160 µM in experiment [2], > 160 µM in experiment [3] and 31.2 µM in experiment [4].
Regarding `CC(C)(C)[Si](C)(C)N1C(=O)CC1N(OCc1ccccc1)C(=O)c1ccccc1` (racemic), the minimum inhibitory concentration (MIC) was found to be 0.28 µM in experiment [5] and 49.2 µM (≈ 20.2 µg/mL) in experiment [6]. The inhibition constant Ki in experiment [1] is > 160 µM; in experiment [2], 1.72 µM; in experiment [3] it was > 160 µM; in experiment [4] it was > 160 µM. Further, the outcome in the experiment on Mycolicibacterium vaccae was inactive.
Regarding `CCOc1ccc(C(=O)N(OCc2ccccc2)C2CC(=O)N2SC)cc1` (racemic), the MIC in experiment [5] is 34.8 µM; in experiment [6], > 100 µM. In addition, the Ki is 0.07 µM in experiment [1], > 160 µM in experiment [2], > 160 µM in experiment [3] and > 160 µM in experiment [4].
For the compound `CSN1C(=O)CC1N(OCc1ccccc1)C(=O)c1ccccc1` (racemic), the MIC in experiment [5] was 17.9 µM; in experiment [6] it was > 50 µM.
With `C=CCON(C(=O)c1cc([N+](=O)[O-])cc(C(F)(F)F)c1)C1CC(=O)N1SC` (racemic), the inhibitory constant (Ki) in experiment [1] was 0.04 µM; in experiment [2] it was > 160 µM; in experiment [3], > 160 µM; in experiment [4], 59.3 µM.
`C=CCON(C(=O)c1cc([N+](=O)[O-])cc(C(F)(F)F)c1)C1CC(=O)N1` (racemic): the Ki in experiment [1] was > 160 µM; in experiment [2] it was 1.93 µM; in experiment [3] it was > 160 µM; in experiment [4] it was > 160 µM.
Turning to `O=C1CC(N(OCc2ccccc2)C(=O)c2cc([N+](=O)[O-])cc(C(F)(F)F)c2)N1` (racemic), the minimum inhibitory concentration (MIC) in experiment [5] turned out to be 30.3 µM; in experiment [6], 44.7 µM (≈ 18.3 µg/mL).
Regarding `C[C@H]1COC2(CCN(c3nc(=O)c4cc(C(F)(F)F)cc([N+](=O)[O-])c4s3)CC2)O1` [BTZ-043], the MIC in experiment [5] and in experiment [6] was < 0.004 µM each time.
Take `CO[C@H]1/C=C/O[C@@]2(C)Oc3c(C)c(O)c4c(O)c(c(/C=N/N5CCN(C)CC5)c(O)c4c3C2=O)NC(=O)/C(C)=C\C=C\[C@H](C)[C@H](O)[C@@H](C)[C@@H](O)[C@@H](C)[C@H](OC(C)=O)[C@@H]1C` [RIFAMPIN]: the figures for the minimum inhibitory concentration (MIC) in experiment [5] and in experiment [6] were 0.04 µM and 0.05 µM (≈ 0.0411 µg/mL), respectively.
